Test results from ChEMBL document CHEMBL5661979, “Pharmacological inhibition of BMK1 suppresses tumor growth through promyelocytic leukemia protein” (Cancer Cell, 2010).

How the values were obtained:
[1] = target: Cyclin-dependent kinase 13 (Homo sapiens, UniProt Q14004); assay: Inhibition of CHED in human HeLa cells lysate pre incubated for 15 mins followed by ATP acyl phosphate probe addition and measured after 10 mins by LC-MS/MS analysis; type: subcellular
In short: (§1)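 KiNativ profiling in HeLa lysate (5 mg/mL total protein). Lysate incubated 15 min with inhibitor at 50, 10, 2, 0.8 or 0 μM. ATP or ADP acylphosphate probe then added (5 μM final) and reacted 10 min. Reaction stopped with urea and analysed by targeted MS, using up to four fragment ions per kinase peptide-probe conjugate. % inhibition taken against untreated lysate. Run in duplicate.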

[2] = Inhibition of MAP3K2/MAP3K3 in human HeLa cells lysate pre incubated for 15 mins followed by ATP acyl phosphate probe addition and measured after 10 mins by LC-MS/MS analysis; type: subcellular
[3] = target: Serine/threonine-protein kinase Nek3 (Homo sapiens, UniProt P51956); assay: Inhibition of NEK3 in human HeLa cells lysate pre incubated for 15 mins followed by ADP acyl phosphate probe addition and measured after 10 mins by LC-MS/MS analysis; type: subcellular
[4] = target: Ribosomal protein S6 kinase alpha-1 (Homo sapiens, UniProt Q15418); assay: Inhibition of RSK1 domain 1 in human HeLa cells lysate pre incubated for 15 mins followed by ADP acyl phosphate probe addition and measured after 10 mins by LC-MS/MS analysis; type: subcellular
[5] = target: T1, RPS6KA1/RPS6KA2/RPS6KA3 (Homo sapiens, UniProt P51812+Q15349+Q15418); assay: Inhibition of RSK1/RSK2/RSK3 domain 1 in human HeLa cells lysate pre incubated for 15 mins followed by ADP acyl phosphate probe addition and measured after 10 mins by LC-MS/MS analysis; type: subcellular
[6] = target: Serine/threonine-protein kinase PLK1 (Homo sapiens, UniProt P53350); assay: Inhibition of PLK1 in human HeLa cells lysate at 10 uM pre incubated for 15 mins followed by ADP acyl phosphate probe addition and measured after 10 mins by LC-MS/MS analysis relative to control; type: subcellular; details: time 25.0 min
[7] = target: T1, RPS6KA1/RPS6KA2/RPS6KA3; assay: Inhibition of RSK1/2/3 in human HeLa cells lysate at 50 uM pre incubated for 15 mins followed by ATP acyl phosphate probe addition and measured after 10 mins by LC-MS/MS analysis relative to control; type: subcellular; details: time 25.0 min
[8] = target: T2, Cyclin-dependent kinase 9 (Homo sapiens, UniProt P50750); assay: Inhibition of CDK9 in human HeLa cells lysate at 10 uM pre incubated for 15 mins followed by ATP acyl phosphate probe addition and measured after 10 mins by LC-MS/MS analysis relative to control; type: subcellular; details: time 25.0 min; in short: as §1
[9] = target: Ribosomal protein S6 kinase alpha-3 (Homo sapiens, UniProt P51812); assay: Inhibition of RSK2 domain 1 active form in human HeLa cells lysate at 2 uM pre incubated for 15 mins followed by ATP acyl phosphate probe addition and measured after 10 mins by LC-MS/MS analysis relative to control; type: subcellular; details: time 25.0 min
[10] = target: T2, Cyclin-dependent kinase 9; assay: Inhibition of CDK9 in human HeLa cells lysate at 2 uM pre incubated for 15 mins followed by ATP acyl phosphate probe addition and measured after 10 mins by LC-MS/MS analysis relative to control; type: subcellular; details: time 25.0 min; in short: as §1
[11] = target: T3, Serine/threonine-protein kinase Chk1 (Homo sapiens) (UniProt O14757); assay: Inhibition of CHK1 in human HeLa cells lysate at 2 uM pre incubated for 15 mins followed by ATP acyl phosphate probe addition and measured after 10 mins by LC-MS/MS analysis relative to control; type: subcellular; details: time 25.0 min
T3 sequence (whole entry): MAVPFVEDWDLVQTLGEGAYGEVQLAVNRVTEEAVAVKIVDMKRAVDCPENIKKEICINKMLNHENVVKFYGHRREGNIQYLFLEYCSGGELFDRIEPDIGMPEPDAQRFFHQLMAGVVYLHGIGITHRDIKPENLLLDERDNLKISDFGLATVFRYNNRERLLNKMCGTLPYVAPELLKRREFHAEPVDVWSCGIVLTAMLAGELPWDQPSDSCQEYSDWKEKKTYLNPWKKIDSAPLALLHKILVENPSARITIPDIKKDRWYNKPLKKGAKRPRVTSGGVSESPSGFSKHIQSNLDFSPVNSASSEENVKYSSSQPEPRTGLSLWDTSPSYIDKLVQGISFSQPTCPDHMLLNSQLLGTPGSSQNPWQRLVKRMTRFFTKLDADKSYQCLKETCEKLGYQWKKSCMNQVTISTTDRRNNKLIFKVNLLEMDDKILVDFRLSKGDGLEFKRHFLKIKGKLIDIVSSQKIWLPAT

[12] = target: Mitogen-activated protein kinase 14 (Homo sapiens, UniProt Q16539); assay: Inhibition of P38alpha interaction site in human HeLa cells lysate at 2 uM pre incubated for 15 mins followed by ATP acyl phosphate probe addition and measured after 10 mins by LC-MS/MS analysis relative to control; type: subcellular; details: time 25.0 min
[13] = target: Serine/threonine-protein kinase DCLK2 (Homo sapiens, UniProt Q8N568); assay: Binding affinity to DCAMKL2 (unknown origin) assessed as dissociation constant by ATP-competition binding assay
Serine/threonine-protein kinase DCLK2, sequence (Q8N568 whole entry): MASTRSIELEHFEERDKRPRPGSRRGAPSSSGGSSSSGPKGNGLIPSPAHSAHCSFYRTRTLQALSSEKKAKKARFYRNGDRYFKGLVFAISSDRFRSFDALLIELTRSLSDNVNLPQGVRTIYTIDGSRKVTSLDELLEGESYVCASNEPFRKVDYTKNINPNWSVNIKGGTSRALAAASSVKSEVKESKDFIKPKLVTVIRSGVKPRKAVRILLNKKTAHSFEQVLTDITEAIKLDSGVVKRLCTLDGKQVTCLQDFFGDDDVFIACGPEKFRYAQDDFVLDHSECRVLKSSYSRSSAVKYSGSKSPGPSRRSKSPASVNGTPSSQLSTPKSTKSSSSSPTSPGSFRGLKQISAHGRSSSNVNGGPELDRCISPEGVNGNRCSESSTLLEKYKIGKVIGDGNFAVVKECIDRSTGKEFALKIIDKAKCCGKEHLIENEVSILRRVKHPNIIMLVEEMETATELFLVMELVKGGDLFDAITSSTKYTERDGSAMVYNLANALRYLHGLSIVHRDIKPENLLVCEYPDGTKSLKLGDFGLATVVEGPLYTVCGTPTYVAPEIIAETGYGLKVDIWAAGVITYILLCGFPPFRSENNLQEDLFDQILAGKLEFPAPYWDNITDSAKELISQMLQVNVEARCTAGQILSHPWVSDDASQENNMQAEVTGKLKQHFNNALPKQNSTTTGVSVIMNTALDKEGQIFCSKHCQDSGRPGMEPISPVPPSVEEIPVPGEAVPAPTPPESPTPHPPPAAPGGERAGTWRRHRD

T2 sequence (P50750 whole entry, the tested form may be a part): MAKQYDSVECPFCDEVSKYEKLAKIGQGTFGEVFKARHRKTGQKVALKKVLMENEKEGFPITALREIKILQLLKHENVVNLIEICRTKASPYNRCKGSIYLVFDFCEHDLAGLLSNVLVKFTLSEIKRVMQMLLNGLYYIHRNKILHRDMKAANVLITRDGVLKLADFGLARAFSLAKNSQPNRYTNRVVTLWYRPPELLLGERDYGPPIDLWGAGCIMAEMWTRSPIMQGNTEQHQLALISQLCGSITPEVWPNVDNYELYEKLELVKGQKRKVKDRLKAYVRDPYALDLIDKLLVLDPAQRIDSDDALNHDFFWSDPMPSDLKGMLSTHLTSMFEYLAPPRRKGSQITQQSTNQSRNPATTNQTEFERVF
Serine/threonine-protein kinase PLK1, sequence (P53350 whole entry): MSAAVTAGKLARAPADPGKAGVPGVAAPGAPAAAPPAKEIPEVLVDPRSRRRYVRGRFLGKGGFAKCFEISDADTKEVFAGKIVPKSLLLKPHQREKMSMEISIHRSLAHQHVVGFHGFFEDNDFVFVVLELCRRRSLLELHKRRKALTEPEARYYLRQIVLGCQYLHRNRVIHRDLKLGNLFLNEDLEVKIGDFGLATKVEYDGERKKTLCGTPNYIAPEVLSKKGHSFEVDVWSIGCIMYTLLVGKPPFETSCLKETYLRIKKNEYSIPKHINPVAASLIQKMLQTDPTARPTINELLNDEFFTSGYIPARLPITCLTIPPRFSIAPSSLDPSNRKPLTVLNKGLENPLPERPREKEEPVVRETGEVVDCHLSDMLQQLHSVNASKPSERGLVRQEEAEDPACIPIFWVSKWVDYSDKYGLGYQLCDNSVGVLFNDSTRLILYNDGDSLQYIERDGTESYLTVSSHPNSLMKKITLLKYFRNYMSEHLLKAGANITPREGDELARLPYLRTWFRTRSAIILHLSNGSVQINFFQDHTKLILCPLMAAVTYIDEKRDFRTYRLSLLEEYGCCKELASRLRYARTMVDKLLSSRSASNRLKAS
Ribosomal protein S6 kinase alpha-1, sequence (Q15418 whole entry, the tested form may be a part): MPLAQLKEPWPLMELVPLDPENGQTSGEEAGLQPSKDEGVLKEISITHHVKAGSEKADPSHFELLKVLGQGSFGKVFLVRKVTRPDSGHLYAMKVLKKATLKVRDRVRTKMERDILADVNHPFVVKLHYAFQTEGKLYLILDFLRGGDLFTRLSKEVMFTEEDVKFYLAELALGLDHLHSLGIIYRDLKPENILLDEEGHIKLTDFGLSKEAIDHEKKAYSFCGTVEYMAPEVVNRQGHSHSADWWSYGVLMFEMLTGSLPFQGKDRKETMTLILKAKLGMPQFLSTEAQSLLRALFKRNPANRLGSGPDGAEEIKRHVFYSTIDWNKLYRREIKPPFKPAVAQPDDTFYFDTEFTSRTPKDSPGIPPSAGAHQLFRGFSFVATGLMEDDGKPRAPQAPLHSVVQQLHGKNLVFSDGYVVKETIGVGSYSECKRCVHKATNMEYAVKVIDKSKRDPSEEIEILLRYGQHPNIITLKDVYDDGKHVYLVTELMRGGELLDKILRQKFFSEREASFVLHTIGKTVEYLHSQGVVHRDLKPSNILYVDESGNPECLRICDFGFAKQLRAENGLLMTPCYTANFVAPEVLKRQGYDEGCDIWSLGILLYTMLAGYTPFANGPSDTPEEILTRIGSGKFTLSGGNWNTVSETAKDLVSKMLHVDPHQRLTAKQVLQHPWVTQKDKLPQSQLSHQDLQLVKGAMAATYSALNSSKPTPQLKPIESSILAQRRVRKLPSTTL
Ribosomal protein S6 kinase alpha-3, sequence (P51812 whole entry, the tested form may be a part): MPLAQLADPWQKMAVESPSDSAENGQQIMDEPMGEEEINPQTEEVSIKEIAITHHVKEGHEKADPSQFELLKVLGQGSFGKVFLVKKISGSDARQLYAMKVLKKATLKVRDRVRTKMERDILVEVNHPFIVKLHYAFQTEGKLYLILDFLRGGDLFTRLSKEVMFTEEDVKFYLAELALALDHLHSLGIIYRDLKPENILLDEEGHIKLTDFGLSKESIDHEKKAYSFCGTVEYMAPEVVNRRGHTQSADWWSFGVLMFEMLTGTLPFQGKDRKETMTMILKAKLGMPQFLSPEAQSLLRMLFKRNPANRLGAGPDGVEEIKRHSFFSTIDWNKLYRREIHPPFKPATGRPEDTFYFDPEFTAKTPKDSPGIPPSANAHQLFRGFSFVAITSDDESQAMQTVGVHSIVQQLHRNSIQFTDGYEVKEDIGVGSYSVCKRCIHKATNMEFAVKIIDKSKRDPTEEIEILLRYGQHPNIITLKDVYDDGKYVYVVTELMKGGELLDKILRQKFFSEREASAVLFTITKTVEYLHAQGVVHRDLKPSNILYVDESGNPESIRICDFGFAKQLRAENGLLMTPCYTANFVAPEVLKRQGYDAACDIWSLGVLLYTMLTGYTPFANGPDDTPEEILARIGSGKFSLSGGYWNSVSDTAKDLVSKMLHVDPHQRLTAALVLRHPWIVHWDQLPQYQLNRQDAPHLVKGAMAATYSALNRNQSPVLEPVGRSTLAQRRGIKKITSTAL
T1 sequence (P51812 whole entry, looked up, the tested form may be a part): as the sequence (P51812 whole entry, the tested form may be a part) above
T1 sequence (Q15349 whole entry, looked up, the tested form may be a part): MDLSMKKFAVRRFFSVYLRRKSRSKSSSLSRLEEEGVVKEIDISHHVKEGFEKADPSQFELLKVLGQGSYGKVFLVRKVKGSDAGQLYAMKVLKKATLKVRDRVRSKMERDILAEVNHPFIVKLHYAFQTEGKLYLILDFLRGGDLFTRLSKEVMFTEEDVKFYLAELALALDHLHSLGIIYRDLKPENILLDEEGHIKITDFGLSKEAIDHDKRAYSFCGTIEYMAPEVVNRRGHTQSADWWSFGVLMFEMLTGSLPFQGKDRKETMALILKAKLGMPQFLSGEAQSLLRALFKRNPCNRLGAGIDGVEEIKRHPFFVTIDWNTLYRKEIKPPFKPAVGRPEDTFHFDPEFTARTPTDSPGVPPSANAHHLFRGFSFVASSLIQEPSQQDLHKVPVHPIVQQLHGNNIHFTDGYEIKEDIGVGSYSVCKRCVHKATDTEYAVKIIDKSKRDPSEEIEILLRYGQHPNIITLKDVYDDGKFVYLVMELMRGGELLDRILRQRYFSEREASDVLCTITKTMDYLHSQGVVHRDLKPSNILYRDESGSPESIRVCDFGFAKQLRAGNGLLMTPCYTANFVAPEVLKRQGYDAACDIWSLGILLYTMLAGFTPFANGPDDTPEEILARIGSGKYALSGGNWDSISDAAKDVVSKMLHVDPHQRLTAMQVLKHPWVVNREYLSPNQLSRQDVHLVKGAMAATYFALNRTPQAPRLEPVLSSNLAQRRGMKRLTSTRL
T1 sequence (Q15418 whole entry, looked up, the tested form may be a part): as the sequence (Q15418 whole entry, the tested form may be a part) above
Serine/threonine-protein kinase Nek3, sequence (P51956 whole entry, the tested form may be a part): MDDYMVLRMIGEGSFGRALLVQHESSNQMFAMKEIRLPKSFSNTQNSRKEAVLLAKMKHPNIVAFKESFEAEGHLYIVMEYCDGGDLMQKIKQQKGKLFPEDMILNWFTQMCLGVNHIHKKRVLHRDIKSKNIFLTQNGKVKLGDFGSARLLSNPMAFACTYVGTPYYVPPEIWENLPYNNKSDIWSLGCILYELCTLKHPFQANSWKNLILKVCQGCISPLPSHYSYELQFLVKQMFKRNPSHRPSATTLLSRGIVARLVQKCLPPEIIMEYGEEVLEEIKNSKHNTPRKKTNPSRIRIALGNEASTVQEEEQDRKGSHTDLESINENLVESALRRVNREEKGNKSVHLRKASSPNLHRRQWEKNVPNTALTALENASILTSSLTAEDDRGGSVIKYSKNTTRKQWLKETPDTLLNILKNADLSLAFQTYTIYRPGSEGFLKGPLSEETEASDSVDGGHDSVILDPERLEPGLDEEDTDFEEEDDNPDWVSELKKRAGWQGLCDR
Mitogen-activated protein kinase 14, sequence (Q16539 whole entry): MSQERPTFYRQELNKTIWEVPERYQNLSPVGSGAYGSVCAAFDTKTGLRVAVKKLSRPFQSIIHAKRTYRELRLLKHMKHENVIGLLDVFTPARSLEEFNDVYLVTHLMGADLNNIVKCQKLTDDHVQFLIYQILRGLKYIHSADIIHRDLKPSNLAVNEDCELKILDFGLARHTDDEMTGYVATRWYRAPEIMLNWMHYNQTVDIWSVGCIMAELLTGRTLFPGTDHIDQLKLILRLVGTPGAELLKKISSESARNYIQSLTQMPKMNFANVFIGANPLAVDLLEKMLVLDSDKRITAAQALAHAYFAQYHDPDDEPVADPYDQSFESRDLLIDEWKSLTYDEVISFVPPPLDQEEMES

SMILES: CCOc1cc(N2CCC(O)CC2)ccc1Nc1ncc2c(n1)N(C)c1ccccc1C(=O)N2C
- IC50 [1]: > 50 µM
- IC50 [2]: > 50 µM
- IC50 [3]: > 50 µM
- IC50 [4]: > 50 µM
- IC50 [5]: > 50 µM
- inhibition [6]: -0.6%
- inhibition [7]: 0.9%
- inhibition [8]: -4.1%
- inhibition [9]: 8.2%
- inhibition [10]: 11.6%
- inhibition [11]: 5.4%
- inhibition [12]: -9.5%
- Kd [13]: 0.19 µM
